Data as given in ChEMBL document CHEMBL1154201, “2-Aminobenzimidazoles as potent Aurora kinase inhibitors” (Bioorg Med Chem Lett, 2009).
pEC50, pIC50: −log10 of the molar value. Converted amounts (≈) assume the structure as drawn. The source made the active and inactive calls. No cut-off for these calls is given here.

Key:
Aurora kinase A = target: T1, Aurora kinase A (Homo sapiens, UniProt O14965); assay: Inhibition of Aurora A after 60 mins
T1 sequence (O14965 whole entry): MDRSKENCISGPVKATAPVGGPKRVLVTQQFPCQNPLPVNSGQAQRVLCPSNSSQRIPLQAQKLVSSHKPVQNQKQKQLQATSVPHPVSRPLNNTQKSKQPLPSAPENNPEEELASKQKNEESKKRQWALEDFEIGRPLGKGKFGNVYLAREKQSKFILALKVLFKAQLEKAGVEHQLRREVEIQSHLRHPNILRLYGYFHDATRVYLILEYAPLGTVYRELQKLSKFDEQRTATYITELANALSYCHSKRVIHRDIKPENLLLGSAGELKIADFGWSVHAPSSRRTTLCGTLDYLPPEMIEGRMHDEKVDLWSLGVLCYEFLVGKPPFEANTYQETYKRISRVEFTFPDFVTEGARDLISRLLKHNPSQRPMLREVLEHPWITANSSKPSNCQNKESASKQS

HCT-116 [1] = assay: Antiproliferative activity against human HCT116 cells by BrdU incorporation assay; assay type: functional, cell-based
Procedure, shortened: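 HCT116 proliferation measured as BrdU incorporation; EC50 reported.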

Aurora kinase B = Aurora kinase B (Homo sapiens, UniProt Q96GD4); assay: Inhibition of Aurora B after 60 mins
Aurora kinase B, sequence (Q96GD4 whole entry): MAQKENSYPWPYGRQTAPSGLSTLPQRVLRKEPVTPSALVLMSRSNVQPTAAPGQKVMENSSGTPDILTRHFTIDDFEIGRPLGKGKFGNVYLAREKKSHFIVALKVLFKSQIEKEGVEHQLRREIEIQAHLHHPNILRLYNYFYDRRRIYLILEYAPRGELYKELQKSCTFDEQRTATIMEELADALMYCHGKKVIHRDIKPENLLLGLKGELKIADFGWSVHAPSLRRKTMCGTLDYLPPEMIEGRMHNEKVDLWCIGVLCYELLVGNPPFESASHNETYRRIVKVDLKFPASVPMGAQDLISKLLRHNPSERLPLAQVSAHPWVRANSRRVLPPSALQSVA

[2] = Aqueous solubility at pH 4; assay type: physicochemical
Procedure, shortened: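 Kinetic solubility at pH 4.0, reported as a range from low to high solubility; values of 1000 µM or higher are reported as >1000 µM.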

HCT-116 [3] = assay: Cell cycle arrest in human HCT116 cells assessed as accumulation of 4N DNA by FACS analysis; assay type: functional, cell-based
Procedure, shortened: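 HCT116 cells exposed to 16, 63, 250 and 1000 nM of compound, then cell-cycle profile read by FACS. EC50 is reported as the concentration range at which ≥50% of cells have 4 N or higher DNA content.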

[4] = Half life in mouse at 5 mg/kg, iv; assay type: ADME, organism-based; set-up: dose 5 mg/kg, route intravenous; conditions: in vivo
HCT-116 [5] = assay: Cell cycle arrest in human HCT116 cells assessed as accumulation of cells at G2 phase; assay type: functional, cell-based
[6] = Clearance in mouse at 5 mg/kg, iv; assay type: ADME, organism-based; set-up: dose 5 mg/kg, route intravenous; conditions: in vivo

SMILES | pIC50 (Aurora kinase A) | pEC50 (HCT-116 [1]) | pIC50 (Aurora kinase B) | solubility [2] [µM] | pEC50 (HCT-116 [3]) | half-life [4] [h] | clearance [6] [L/h/kg] | Activity (HCT-116 [5])
c1ccc2[nH]c(Nc3ccc(CCNc4ncnc5ccsc45)cc3)nc2c1 | 7.55 | 7.39 | 8.00 | > 1000 | – | – | – | –
Clc1cnc2nc(Nc3ccc(CCNc4ncnc5ccsc45)cc3)[nH]c2c1 | 7.70 | 7.77 | 8.00 | 100 (≈ 42.2 µg/mL) | 7.80 | – | – | –
FC(F)(F)c1cnc2nc(Nc3ccc(CCNc4ncnc5ccsc45)cc3)[nH]c2c1 | 7.77 | > 9.00 | 8.30 | 100 (≈ 45.5 µg/mL) | > 7.80 | 1.5 | – | –
O=C(Nc1ccccc1)Nc1ncc(CCNc2ncnc3ccsc23)s1 | – | – | – | 100 (≈ 39.7 µg/mL) | 7.80 | – | – | –
Cn1c(Nc2ccc(CCNc3ncnc4ccsc34)cc2)nc2ccccc21 | – | – | 6.55 | > 1000 | – | – | – | –
c1cc2nc(Nc3ccc(CCNc4ncnc5ccsc45)cc3)[nH]c2cn1 | – | – | 6.85 | > 1000 | – | – | – | –
c1cc(CNc2ncnc3ccsc23)cc(Nc2nc3ccccc3[nH]2)c1 | – | 5.07 | 6.24 | – | – | – | – | –
Cc1nc(Nc2ccc(CCNc3ncnc4ccsc34)cc2)[nH]c1C | – | – | 5.25 | > 1000 | – | – | – | –
FC(F)(F)c1ccc2[nH]c(Nc3ccc(CCNc4ncnc5ccsc45)cn3)nc2c1 | – | – | 6.22 | > 1000 | – | – | – | –
Clc1ccc2[nH]c(Nc3ccc(CCNc4ncnc5ccsc45)cc3)nc2c1 | 7.55 | 8.05 | 8.10 | > 1000 | 7.80 | 0.45 | 2.34 | Active
c1ccc2[nH]c(Nc3ccc(CNc4ncnc5ccsc45)cc3)nc2c1 | – | – | < 5.00 | – | – | – | – | –
c1ccc(-c2c[nH]c(Nc3ccc(CCNc4ncnc5ccsc45)cc3)n2)cc1 | – | – | < 5.00 | > 1000 | – | – | – | –
c1cc(CCNc2ncnc3ccsc23)cc(Nc2nc3ccccc3[nH]2)c1 | – | – | 5.85 | – | – | – | – | –
FC(F)(F)c1cccc(Nc2nc3ccc(CCNc4ncnc5ccsc45)cc3[nH]2)c1 | – | – | 5.85 | – | – | – | – | –
FC(F)(F)c1ccc2nc(Nc3ccc(CCNc4ncnc5ccsc45)nc3)[nH]c2c1 | – | 6.79 | 7.20 | 400 (≈ 182 µg/mL) | 7.20 | – | – | –
CS(=O)(=O)O.O=C(Nc1cccc(Cl)c1)Nc1ncc(CCNc2ncnc3ccsc23)s1 [SNS-314 MESYLATE] | – | – | – | 50 | > 7.80 | 1.4 | 2.88 | –

Continued, in another order:

pIC50 (Aurora kinase A) | pEC50 (HCT-116 [1]) | pIC50 (Aurora kinase B) | solubility [2] [µM] | pEC50 (HCT-116 [3]) | half-life [4] [h] | clearance [6] [L/h/kg] | SMILES | Activity (HCT-116 [5])
– | 6.40 | 6.92 | 200 (≈ 77.5 µg/mL) | – | – | – | c1ccc2oc(Nc3ccc(CCNc4ncnc5ccsc45)cc3)nc2c1 | –
7.40 | 8.30 | 8.22 | 750 (≈ 341 µg/mL) | 7.80 | 0.61 | 5.1 | FC(F)(F)c1ccc2[nH]c(Nc3ccc(CCNc4ncnc5ccsc45)cc3)nc2c1 | Active
– | – | 5.60 | 100 (≈ 40.4 µg/mL) | – | – | – | c1ccc2sc(Nc3ccc(CCNc4ncnc5ccsc45)cc3)nc2c1 | –
5.85 | – | 6.38 | 400 (≈ 157 µg/mL) | – | – | – | c1ccc2[nH]c(Nc3ncc(CCNc4ncnc5ccsc45)s3)nc2c1 | –
– | 6.57 | 7.08 | > 1000 | – | – | – | c1cnc2nc(Nc3ccc(CCNc4ncnc5ccsc45)cc3)[nH]c2c1 | –
6.31 | 5.72 | 6.21 | 100 (≈ 46.1 µg/mL) | – | – | – | FC(F)(F)c1ccc2nc(Nc3ncc(CCNc4ncnc5ccsc45)s3)[nH]c2c1 | –
– | – | – | 50 (≈ 23.2 µg/mL) | > 7.80 | – | – | O=C(Nc1cccc(C(F)(F)F)c1)Nc1ncc(CCNc2ncnc3ccsc23)s1 | –
7.19 | 7.10 | 7.68 | 750 (≈ 354 µg/mL) | 7.20 | – | – | Fc1cc(CCNc2ncnc3ccsc23)ccc1Nc1nc2cc(C(F)(F)F)ccc2[nH]1 | –
